Reference: ChEMBL document CHEMBL4219116, “Adenosine analogs bearing phosphate isosteres as human MDO1 ligands” (Bioorg Med Chem, 2018)
The source made the active and inactive calls. The calls are words filed in the database; no cut-off is given here.

Legend:
[1] = target: T1, ADP-ribose glycohydrolase MACROD1 (Homo sapiens) (UniProt Q9BQ69); test: Inhibition of recombinant human N-terminal His6-tagged MDO1 (58 to 325 residues) expressed in Escherichia coli Rosetta2 (DE3) at 1 mM using mono-biotin-ADP-ribosylated SRPK2 as substrate after 16 hrs by Western blot analysis
T1 sequence (whole entry): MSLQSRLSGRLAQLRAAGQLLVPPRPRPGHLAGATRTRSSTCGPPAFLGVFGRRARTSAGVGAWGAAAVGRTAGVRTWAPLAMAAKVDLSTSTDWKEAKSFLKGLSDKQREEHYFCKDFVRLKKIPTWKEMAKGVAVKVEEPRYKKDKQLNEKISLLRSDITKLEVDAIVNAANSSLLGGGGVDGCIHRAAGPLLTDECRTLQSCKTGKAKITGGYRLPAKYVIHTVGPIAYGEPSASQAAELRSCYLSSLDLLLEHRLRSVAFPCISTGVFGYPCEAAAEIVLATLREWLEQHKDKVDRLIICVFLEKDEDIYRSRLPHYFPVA
In short: (§1)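 Substrate was SRPK2 mono-biotin-ADP-ribosylated by ARTD10. 2 μM substrate, 2 μM MDO1 and 0.8–1 mM compound were incubated 16 h in 25 mM HEPES pH 7.5, 100 mM NaCl. The reaction was stopped with Laemmli buffer at 95 °C for 5 min, then run on SDS-PAGE and blotted. Detection used streptavidin-HRP with chemiluminescence. Readout was qualitative, against SRPK2-alone and no-inhibitor controls.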

[2] = target: T2, ADP-ribose glycohydrolase MACROD1 (Homo sapiens, UniProt Q9BQ69); test: Binding affinity to human MDO1 by ITC
T2 sequence (Q9BQ69 whole entry): T1 sequence (whole entry)

[3] = target: T1, ADP-ribose glycohydrolase MACROD1 (Homo sapiens); test: Inhibition of recombinant human N-terminal His6-tagged MDO1 (58 to 325 residues) expressed in Escherichia coli Rosetta2 (DE3) using mono-biotin-ADP-ribosylated SRPK2 as substrate after 16 hrs by Western blot analysis; in short: as §1
[4] = target: T1, ADP-ribose glycohydrolase MACROD1 (Homo sapiens); test: Binding affinity to human MDO1 assessed as change in melting temperature by DSF method
In short: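 Thermal shift read-out: a hydrophobic reporter dye binds the exposed protein core as the protein denatures with rising temperature. ΔTm is taken as the stabilization by ligand.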

[5] = target: T3, ADP-ribose glycohydrolase MACROD2 (Homo sapiens) (UniProt A1Z1Q3); test: Inhibition of recombinant MDO2 (7 to 243 residues) (unknown origin) expressed in Escherichia coli Rosetta2 (DE3) at 6.6 mM using mono-ADP-ribosylated SRPK2 as substrate after 1 hr 20 mins by Alphascreen assay
T3 sequence (whole entry): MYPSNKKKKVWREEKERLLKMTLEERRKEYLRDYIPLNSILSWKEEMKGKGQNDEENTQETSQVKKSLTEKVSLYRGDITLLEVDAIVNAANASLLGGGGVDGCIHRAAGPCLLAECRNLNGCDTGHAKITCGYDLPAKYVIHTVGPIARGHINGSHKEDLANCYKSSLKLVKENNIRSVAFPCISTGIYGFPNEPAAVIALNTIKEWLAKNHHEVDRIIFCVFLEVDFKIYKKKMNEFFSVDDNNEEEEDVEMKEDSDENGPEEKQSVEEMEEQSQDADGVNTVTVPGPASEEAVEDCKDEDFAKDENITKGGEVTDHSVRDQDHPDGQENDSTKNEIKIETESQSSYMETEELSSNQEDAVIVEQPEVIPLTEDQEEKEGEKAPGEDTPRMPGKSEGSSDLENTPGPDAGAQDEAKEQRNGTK
In short: (§2)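 AlphaScreen hydrolysis assay run in quadruplicate, with compound from 6.6 mM to 0.66 μM in half-log dilutions. MDO1 or MDO2 (800 nM final) was added, then mono-ADP-ribosylated SRPK2 (50 nM final), and incubated 1 h 20 min at room temperature. Acceptor/donor beads (5 μg/ml final) were added for 3 h in the dark before reading luminescence.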

[6] = target: T1, ADP-ribose glycohydrolase MACROD1 (Homo sapiens); test: Inhibition of recombinant human N-terminal His6-tagged MDO1 (58 to 325 residues) expressed in Escherichia coli Rosetta2 (DE3) at 6.6 mM using mono-ADP-ribosylated SRPK2 as substrate after 1 hr 20 mins by Alphascreen assay; in short: as §2
[7] = target: T1, ADP-ribose glycohydrolase MACROD1 (Homo sapiens); test: Inhibition of recombinant human N-terminal His6-tagged MDO1 (58 to 325 residues) expressed in Escherichia coli Rosetta2 (DE3) at 0.8 mM using mono-biotin-ADP-ribosylated SRPK2 as substrate after 16 hrs by Western blot analysis; in short: as §1

Row | SMILES | inhibition [1] | inhibition [7] | other results
1 | Nc1ncnc2c1ncn2C1OC(CNC(=O)[C@H](CC(=O)O)NC(=O)OCC2c3ccccc3-c3ccccc32)[C@@H](O)C1O (single isomer, unassigned) | inactive |  | 
2 | Nc1ncnc2c1ncn2[C@@H]1O[C@H](COP(=O)(O)OP(=O)(O)OC[C@@H]2O[C@H](O)[C@@H](O)[C@H]2O)[C@@H](O)[C@H]1O |  |  | Kd [2]: 900 nM; inhibition [3]: Active; ΔTm [4]: 5 °C
3 | Nc1ncnc2c1ncn2[C@@H]1O[C@H](COP(=O)(O)O)[C@@H](O)[C@H]1O |  |  | inhibition [3]: inactive; ΔTm [4]: < 1 °C
4 | Nc1ncnc2c1ncn2C1OC(CNC(=O)Cc2nnn[nH]2)[C@@H](O)[C@H]1O (single isomer, unassigned) | inactive |  | 
5 | Cc1ccc(CNc2c(NC[C@H]3O[C@@H](n4cnc5c(N)ncnc54)[C@H](O)[C@@H]3O)c(=O)c2=O)cc1 | Active |  | inhibition [5]: inactive; inhibition [6]: inactive
6 | Nc1ncnc2c1ncn2[C@@H]1O[C@H](CNc2c(NCc3ccc(F)cc3)c(=O)c2=O)[C@@H](O)[C@H]1O |  | inactive | 
7 | Nc1ncnc2c1ncn2[C@@H]1O[C@H](CNc2c(Nc3cccc([N+](=O)[O-])c3)c(=O)c2=O)[C@@H](O)[C@H]1O |  | inactive | 
8 | Nc1ncnc2c1ncn2C1OC(CNC(=O)CSc2nnnn2-c2ccccc2)[C@@H](O)[C@H]1O (single isomer, unassigned) | inactive |  | 
9 | COc1ccc(CNc2c(NC[C@H]3O[C@@H](n4cnc5c(N)ncnc54)[C@H](O)[C@@H]3O)c(=O)c2=O)cc1 | inactive |  | 
10 | Nc1ncnc2c1ncn2[C@@H]1O[C@H](CNc2c(NCc3ccccc3)c(=O)c2=O)[C@@H](O)[C@H]1O | inactive |  | 
11 | CCCCNc1c(NC[C@H]2O[C@@H](n3cnc4c(N)ncnc43)[C@H](O)[C@@H]2O)c(=O)c1=O |  | inactive | 
12 | Nc1ncnc2c1ncn2[C@@H]1O[C@H](COP(=O)(O)OP(=O)(O)O)[C@@H](O)[C@H]1O |  |  | inhibition [3]: inactive; ΔTm [4]: < 1 °C
13 | Nc1ncnc2c1ncn2[C@@H]1O[C@H](CNc2c(Nc3cccc(O)c3)c(=O)c2=O)[C@@H](O)[C@H]1O |  | inactive | 
14 | Nc1ncnc2c1ncn2C1OC(CNC(=O)[C@@H](N)CO)[C@@H](O)C1O (single isomer, unassigned) | inactive |  | 
15 | Nc1ncnc2c1ncn2C1OC(CNC(=O)[C@H](CO)NC(=O)OCC2c3ccccc3-c3ccccc32)[C@@H](O)C1O (single isomer, unassigned) |  | Active | inhibition [5]: inactive; inhibition [6]: inactive
